Source: ChEMBL document CHEMBL4138226, “Marine Natural Product Honaucin A Attenuates Inflammation by Activating the Nrf2-ARE Pathway” (J Nat Prod, 2018)
Structures can show the parent of a compound that is named as a salt. Active and inactive are the calls of the source. No cut-off for these calls is given here.

Tests used:
[1] = biological target: T1, Keap1/Nrf2 (Homo sapiens) (UniProt Q16236+Q14145); assay: Activation of Keap1/Nrf2 in human MCF7 cells assessed as Nrf2 stabilization at 15 uM incubated overnight by luciferase reporter gene based luminescence assay; format: cell-based
Procedure, shortened: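 MCF7 cells stably carrying an Nrf2-responsive firefly luciferase construct, grown with G418, seeded 5 × 10^4 cells/well and left overnight at 37 °C. Compound added in DMSO (tested range 1.98–15.0 μM), incubated overnight. Cells washed, lysed 15 min at room temperature, luminescence read after substrate injection. Activation = % RLU over untreated cells, DMSO value subtracted. Triplicate technical wells; positive controls tBHQ and DMF.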

[2] = system: MCF7; assay: Cytotoxicity against human MCF7 cells assessed as decrease in cell viability at 15 uM by MTT assay; format: cell-based; conditions: mcf7, 15 µM
Procedure, shortened: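 Nrf2-reporter MCF7 cells seeded and dosed as in the reporter assay (1.98–15.0 μM in DMSO, overnight at 37 °C). Cells washed, then 1 mg/mL MTT in serum-free DMEM for 25 min at 37 °C. Formazan dissolved in DMSO, absorbance read at 570 and 630 nm, background subtracted. Viability given as % of untreated control, mean ± standard error.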

[3] = biological target: T2, Kelch-like ECH-associated protein 1/Nuclear factor erythroid 2-related factor 2 (Mus musculus) (UniProt Q60795+Q9Z2X8); assay: Activation of Keap1/Nrf2 in mouse LPS-induced RAW264.7 cells assessed as change in Procr expression level at 4 to 12 uM pretreated for 1 hr followed by LPS addition measured after 30 to 180 mins; format: cell-based
Procedure, shortened: (§1)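 RAW 264.7 macrophages (DMEM, 10% FBS) grown near confluent; compound (4 or 12 μM) or EtOH vehicle 1 h at 37 °C, then LPS (E. coli O26:B6, 0.5 μg/mL) for 30 or 180 min; triplicate wells. TRIzol total RNA, rRNA depletion, Illumina HiSeq2000 100 bp single-end reads; DESeq2 differential expression versus matched LPS-only control.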

[4] = biological target: T2, Kelch-like ECH-associated protein 1/Nuclear factor erythroid 2-related factor 2 (Mus musculus); assay: Activation of Keap1/Nrf2 in mouse LPS-induced RAW264.7 cells assessed as change in Ccrl2 expression level at 4 to 12 uM pretreated for 1 hr followed by LPS addition measured after 30 to 180 mins; format: cell-based; procedure, shortened: as §1
[5] = biological target: T2, Kelch-like ECH-associated protein 1/Nuclear factor erythroid 2-related factor 2 (Mus musculus); assay: Activation of Keap1/Nrf2 in mouse LPS-induced RAW264.7 cells assessed as change in Nfkbia expression level at 4 to 12 uM pretreated for 1 hr followed by LPS addition measured after 30 to 180 mins; format: cell-based; procedure, shortened: as §1
[6] = biological target: T2, Kelch-like ECH-associated protein 1/Nuclear factor erythroid 2-related factor 2 (Mus musculus); assay: Activation of Keap1/Nrf2 in mouse LPS-induced RAW264.7 cells assessed as change in Cd83 expression level at 4 to 12 uM pretreated for 1 hr followed by LPS addition measured after 30 to 180 mins; format: cell-based; procedure, shortened: as §1
[7] = biological target: T2, Kelch-like ECH-associated protein 1/Nuclear factor erythroid 2-related factor 2 (Mus musculus); assay: Activation of Keap1/Nrf2 in mouse LPS-induced RAW264.7 cells assessed as increase in Slc7a11 expression level at 4 to 12 uM pretreated for 1 hr followed by LPS addition measured after 30 to 180 mins; format: cell-based; procedure, shortened: as §1
[8] = biological target: T2, Kelch-like ECH-associated protein 1/Nuclear factor erythroid 2-related factor 2 (Mus musculus); assay: Activation of Keap1/Nrf2 in mouse LPS-induced RAW264.7 cells assessed as change in […] expression level at 4 to 12 uM pretreated for 1 hr followed by LPS addition measured after 30 to 180 mins; format: cell-based; procedure, shortened: as §1
[9] = biological target: T2, Kelch-like ECH-associated protein 1/Nuclear factor erythroid 2-related factor 2 (Mus musculus); assay: Activation of Keap1/Nrf2 in mouse LPS-induced RAW264.7 cells assessed as change in Tnfaip3 expression level at 4 to 12 uM pretreated for 1 hr followed by LPS addition measured after 30 to 180 mins; format: cell-based; procedure, shortened: as §1
[10] = biological target: T2, Kelch-like ECH-associated protein 1/Nuclear factor erythroid 2-related factor 2 (Mus musculus); assay: Activation of Keap1/Nrf2 in mouse LPS-induced RAW264.7 cells assessed as change in IL-1beta expression level at 4 to 12 uM pretreated for 1 hr followed by LPS addition measured after 30 to 180 mins; format: cell-based; procedure, shortened: as §1
[11] = biological target: T2, Kelch-like ECH-associated protein 1/Nuclear factor erythroid 2-related factor 2 (Mus musculus); assay: Activation of Keap1/Nrf2 in mouse LPS-induced RAW264.7 cells assessed as increase in Prdx1 expression level at 4 to 12 uM pretreated for 1 hr followed by LPS addition measured after 30 to 180 mins; format: cell-based; procedure, shortened: as §1
[12] = biological target: T2, Kelch-like ECH-associated protein 1/Nuclear factor erythroid 2-related factor 2 (Mus musculus); assay: Activation of Keap1/Nrf2 in mouse LPS-induced RAW264.7 cells assessed as downregulation of Rasgef1 expression level at 4 to 12 uM pretreated for 1 hr followed by LPS addition measured after 30 mins; format: cell-based; procedure, shortened: as §1
[13] = biological target: T2, Kelch-like ECH-associated protein 1/Nuclear factor erythroid 2-related factor 2 (Mus musculus); assay: Activation of Keap1/Nrf2 in mouse LPS-induced RAW264.7 cells assessed as change in Cd300lb expression level at 4 to 12 uM pretreated for 1 hr followed by LPS addition measured after 30 to 180 mins; format: cell-based; procedure, shortened: as §1
[14] = biological target: T1, Keap1/Nrf2 (Homo sapiens); assay: Activation of Keap1/Nrf2 in human MCF7 cells assessed as Nrf2 stabilization incubated overnight by luciferase reporter gene based luminescence assay; format: cell-based
Procedure, shortened: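 NRF2 luciferase reporter MCF7 stable cells in DMEM/10% FBS with G418, seeded 5 × 10^4 cells/well, overnight adherence; DMSO-dissolved compound 1.98–15.0 μM, overnight 37 °C/5% CO2. Lysed in passive lysis buffer, firefly luciferase substrate injected, luminescence read. Activation (%) = (treated − untreated)/untreated × 100, DMSO value subtracted; tBHQ and DMF positive controls; three technical replicates per biological replicate.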

[15] = biological target: T2, Kelch-like ECH-associated protein 1/Nuclear factor erythroid 2-related factor 2 (Mus musculus); assay: Activation of Keap1/Nrf2 in mouse LPS-induced RAW264.7 cells assessed as increase in […] expression level at 4 to 12 uM pretreated for 1 hr followed by LPS addition measured after 30 to 180 mins; format: cell-based; procedure, shortened: as §1
[16] = biological target: T2, Kelch-like ECH-associated protein 1/Nuclear factor erythroid 2-related factor 2 (Mus musculus); assay: Activation of Keap1/Nrf2 in mouse LPS-induced RAW264.7 cells assessed as increase in Sqstm1 expression level at 4 to 12 uM pretreated for 1 hr followed by LPS addition measured after 30 to 180 mins; format: cell-based; procedure, shortened: as §1
[17] = biological target: T2, Kelch-like ECH-associated protein 1/Nuclear factor erythroid 2-related factor 2 (Mus musculus); assay: Activation of Keap1/Nrf2 in mouse LPS-induced RAW264.7 cells assessed as increase in Gclm expression level at 4 to 12 uM pretreated for 1 hr followed by LPS addition measured after 30 to 180 mins; format: cell-based; procedure, shortened: as §1
[18] = biological target: T2, Kelch-like ECH-associated protein 1/Nuclear factor erythroid 2-related factor 2 (Mus musculus); assay: Activation of Keap1/Nrf2 in mouse LPS-induced RAW264.7 cells assessed as change in IFNb1 expression level at 4 to 12 uM pretreated for 1 hr followed by LPS addition measured after 30 to 180 mins; format: cell-based; procedure, shortened: as §1
[19] = biological target: T2, Kelch-like ECH-associated protein 1/Nuclear factor erythroid 2-related factor 2 (Mus musculus); assay: Activation of Keap1/Nrf2 in mouse LPS-induced RAW264.7 cells assessed as change in IL-1alpha expression level at 4 to 12 uM pretreated for 1 hr followed by LPS addition measured after 30 to 180 mins; format: cell-based; procedure, shortened: as §1
[20] = system: Mus musculus; assay: Antiinflammatory activity in hypersensitivity CD1 mouse ear edema model assessed as PMA-induced ear edema at 1 umol/ear applied topically pretreated for 10 mins followed by PMA application measured after 6 hrs (reference value: 32.5 +/- 7.5%); format: functional
[21] = system: Mus musculus; assay: Antiinflammatory activity in hypersensitivity CD1 mouse ear edema model assessed as PMA-induced ear edema at 0.1 umol/ear applied topically pretreated for 10 mins followed by PMA application measured after 6 hrs (reference value: 32.5 +/- 7.5%); format: functional
[22] = biological target: T2, Kelch-like ECH-associated protein 1/Nuclear factor erythroid 2-related factor 2 (Mus musculus); assay: Activation of Keap1/Nrf2 in mouse LPS-induced RAW264.7 cells assessed as change in Fos expression level at 4 to 12 uM pretreated for 1 hr followed by LPS addition measured after 30 to 180 mins; format: cell-based; procedure, shortened: as §1
[23] = biological target: T2, Kelch-like ECH-associated protein 1/Nuclear factor erythroid 2-related factor 2 (Mus musculus); assay: Activation of Keap1/Nrf2 in mouse LPS-induced RAW264.7 cells assessed as increase in Hmox1 expression level at 12 uM pretreated for 1 hr followed by LPS addition measured after 30 to 180 mins; format: cell-based; procedure, shortened: as §1
[24] = biological target: T2, Kelch-like ECH-associated protein 1/Nuclear factor erythroid 2-related factor 2 (Mus musculus); assay: Activation of Keap1/Nrf2 in mouse LPS-induced RAW264.7 cells assessed as downregulation of Socs3 expression level at 4 to 12 uM pretreated for 1 hr followed by LPS addition measured after 30 mins; format: cell-based; procedure, shortened: as §1
[25] = biological target: T2, Kelch-like ECH-associated protein 1/Nuclear factor erythroid 2-related factor 2 (Mus musculus); assay: Activation of Keap1/Nrf2 in mouse LPS-induced RAW264.7 cells assessed as change in TNF expression level at 4 to 12 uM pretreated for 1 hr followed by LPS addition measured after 30 to 180 mins; format: cell-based; procedure, shortened: as §1
[26] = biological target: T2, Kelch-like ECH-associated protein 1/Nuclear factor erythroid 2-related factor 2 (Mus musculus); assay: Activation of Keap1/Nrf2 in mouse LPS-induced RAW264.7 cells assessed as change in Ccl22 expression level at 4 to 12 uM pretreated for 1 hr followed by LPS addition measured after 30 to 180 mins; format: cell-based; procedure, shortened: as §1
[27] = biological target: T2, Kelch-like ECH-associated protein 1/Nuclear factor erythroid 2-related factor 2 (Mus musculus); assay: Activation of Keap1/Nrf2 in mouse LPS-induced RAW264.7 cells assessed as change in Irf1 expression level at 4 to 12 uM pretreated for 1 hr followed by LPS addition measured after 30 to 180 mins; format: cell-based; procedure, shortened: as §1
[28] = system: Mus musculus; assay: Antiinflammatory activity in hypersensitivity CD1 mouse ear edema model assessed as PMA-induced ear edema at 3 umol/ear applied topically pretreated for 10 mins followed by PMA application measured after 6 hrs (reference value: 32.5 +/- 7.5%); format: functional
[29] = biological target: T2, Kelch-like ECH-associated protein 1/Nuclear factor erythroid 2-related factor 2 (Mus musculus); assay: Activation of Keap1/Nrf2 in mouse LPS-induced RAW264.7 cells assessed as increase in Srxn1 expression level at 4 to 12 uM pretreated for 1 hr followed by LPS addition measured after 30 to 180 mins; format: cell-based; procedure, shortened: as §1
[30] = biological target: T2, Kelch-like ECH-associated protein 1/Nuclear factor erythroid 2-related factor 2 (Mus musculus); assay: Activation of Keap1/Nrf2 in mouse LPS-induced RAW264.7 cells assessed as change in Nfkbiz expression level at 4 to 12 uM pretreated for 1 hr followed by LPS addition measured after 30 to 180 mins; format: cell-based; procedure, shortened: as §1
[31] = system: Mus musculus; assay: Antiinflammatory activity in hypersensitivity CD1 mouse ear edema model assessed as PMA-induced ear edema at 0.3 umol/ear applied topically pretreated for 10 mins followed by PMA application measured after 6 hrs (reference value: 32.5 +/- 7.5%); format: functional
[32] = biological target: T2, Kelch-like ECH-associated protein 1/Nuclear factor erythroid 2-related factor 2 (Mus musculus); assay: Activation of Keap1/Nrf2 in mouse LPS-induced RAW264.7 cells assessed as increase in Akr1b8 expression level at 4 to 12 uM pretreated for 1 hr followed by LPS addition measured after 30 to 180 mins; format: cell-based; procedure, shortened: as §1
[33] = biological target: T2, Kelch-like ECH-associated protein 1/Nuclear factor erythroid 2-related factor 2 (Mus musculus); assay: Activation of Keap1/Nrf2 in mouse LPS-induced RAW264.7 cells assessed as change in Fosl1 expression level at 4 to 12 uM pretreated for 1 hr followed by LPS addition measured after 30 to 180 mins; format: cell-based; procedure, shortened: as §1

T2 sequence (Q60795 whole entry, looked up): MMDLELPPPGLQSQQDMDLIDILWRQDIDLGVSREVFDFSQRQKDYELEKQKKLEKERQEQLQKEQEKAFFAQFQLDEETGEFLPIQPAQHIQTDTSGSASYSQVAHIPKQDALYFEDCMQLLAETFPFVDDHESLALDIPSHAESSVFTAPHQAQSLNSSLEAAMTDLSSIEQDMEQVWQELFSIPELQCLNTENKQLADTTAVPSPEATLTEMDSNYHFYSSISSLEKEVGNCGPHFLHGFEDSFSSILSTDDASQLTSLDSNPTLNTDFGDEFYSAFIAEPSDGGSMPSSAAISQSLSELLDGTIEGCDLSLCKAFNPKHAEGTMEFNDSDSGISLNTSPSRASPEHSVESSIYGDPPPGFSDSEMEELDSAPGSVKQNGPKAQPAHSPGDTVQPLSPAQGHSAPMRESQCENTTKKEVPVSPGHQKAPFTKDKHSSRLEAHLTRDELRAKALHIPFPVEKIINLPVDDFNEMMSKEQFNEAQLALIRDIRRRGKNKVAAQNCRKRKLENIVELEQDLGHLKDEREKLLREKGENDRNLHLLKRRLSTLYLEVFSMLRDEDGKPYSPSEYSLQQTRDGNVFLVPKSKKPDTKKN
T2 sequence (Q9Z2X8 whole entry, looked up): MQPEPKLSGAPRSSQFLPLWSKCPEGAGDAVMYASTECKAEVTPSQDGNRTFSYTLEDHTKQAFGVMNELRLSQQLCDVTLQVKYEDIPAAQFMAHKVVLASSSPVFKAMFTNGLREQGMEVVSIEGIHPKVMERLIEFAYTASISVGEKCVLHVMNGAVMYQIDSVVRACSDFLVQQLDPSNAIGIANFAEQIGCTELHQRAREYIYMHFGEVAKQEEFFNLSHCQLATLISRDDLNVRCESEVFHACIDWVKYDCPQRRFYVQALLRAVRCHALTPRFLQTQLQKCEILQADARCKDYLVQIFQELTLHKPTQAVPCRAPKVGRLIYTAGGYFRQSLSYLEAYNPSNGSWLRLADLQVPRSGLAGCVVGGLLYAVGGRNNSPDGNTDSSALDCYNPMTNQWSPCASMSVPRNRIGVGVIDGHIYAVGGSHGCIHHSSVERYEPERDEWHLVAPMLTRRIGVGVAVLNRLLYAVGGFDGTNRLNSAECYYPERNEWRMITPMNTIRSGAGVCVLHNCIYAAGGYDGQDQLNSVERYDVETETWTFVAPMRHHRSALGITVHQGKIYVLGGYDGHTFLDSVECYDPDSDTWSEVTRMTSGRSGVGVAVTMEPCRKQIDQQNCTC
T1 sequence (Q14145 whole entry, looked up): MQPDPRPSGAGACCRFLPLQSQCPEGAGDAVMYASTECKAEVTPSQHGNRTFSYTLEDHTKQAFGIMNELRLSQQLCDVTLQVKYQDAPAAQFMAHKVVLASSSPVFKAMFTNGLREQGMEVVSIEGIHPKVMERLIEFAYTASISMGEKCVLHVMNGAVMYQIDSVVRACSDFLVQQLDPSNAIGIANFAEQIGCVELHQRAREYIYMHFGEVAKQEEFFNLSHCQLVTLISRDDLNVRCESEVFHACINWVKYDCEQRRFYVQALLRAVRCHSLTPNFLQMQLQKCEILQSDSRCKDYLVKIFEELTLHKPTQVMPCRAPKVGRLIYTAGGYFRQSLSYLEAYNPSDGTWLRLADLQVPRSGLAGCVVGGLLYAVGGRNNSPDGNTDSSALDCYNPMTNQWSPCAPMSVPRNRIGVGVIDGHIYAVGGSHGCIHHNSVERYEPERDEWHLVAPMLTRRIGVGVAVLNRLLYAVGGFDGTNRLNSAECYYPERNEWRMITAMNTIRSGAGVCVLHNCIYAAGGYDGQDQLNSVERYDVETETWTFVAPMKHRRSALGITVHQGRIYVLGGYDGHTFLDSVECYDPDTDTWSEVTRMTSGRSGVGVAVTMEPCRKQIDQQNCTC
T1 sequence (Q16236 whole entry, looked up): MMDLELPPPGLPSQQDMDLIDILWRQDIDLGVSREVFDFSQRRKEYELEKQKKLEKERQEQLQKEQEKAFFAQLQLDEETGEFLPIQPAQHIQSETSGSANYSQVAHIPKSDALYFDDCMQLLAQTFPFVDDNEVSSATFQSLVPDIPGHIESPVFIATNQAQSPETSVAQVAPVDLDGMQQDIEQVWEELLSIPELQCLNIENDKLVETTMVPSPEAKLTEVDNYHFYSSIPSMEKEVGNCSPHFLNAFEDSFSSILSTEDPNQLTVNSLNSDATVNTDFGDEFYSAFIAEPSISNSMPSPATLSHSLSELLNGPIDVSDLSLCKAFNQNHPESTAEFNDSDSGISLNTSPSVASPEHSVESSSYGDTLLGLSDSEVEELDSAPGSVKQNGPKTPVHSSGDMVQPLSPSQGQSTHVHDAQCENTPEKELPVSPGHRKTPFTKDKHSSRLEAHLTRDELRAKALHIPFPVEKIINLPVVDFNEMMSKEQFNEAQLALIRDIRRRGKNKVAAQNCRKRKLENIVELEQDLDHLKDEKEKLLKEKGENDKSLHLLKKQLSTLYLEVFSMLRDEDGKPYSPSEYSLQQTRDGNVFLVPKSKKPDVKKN

SMILES: COC(=O)/C=C/C(=O)OC [DIMETHYL FUMARATE]
- Activity [1]: Active
- Activity [2]: Toxic

SMILES: O=C(/C=C/CCl)O[C@@H]1COC(=O)C1
- Activity [3]: Active
- Activity [4]: Active
- Activity [5]: Active
- Activity [6]: Active
- Activity [7]: Active
- Activity [8]: Active
- Activity [9]: Active
- Activity [10]: Active
- Activity [11]: Active
- Activity [12]: Active
- Activity [13]: Active
- Activity [14]: Dose-dependent effect
- Activity [15]: Active
- Activity [16]: Active
- Activity [17]: Active
- Activity [18]: Active
- Activity [19]: Active
- Activity [20]: 27.6%
- Activity [21]: 17.1%
- Activity [22]: Active
- Activity [23]: Active
- Activity [24]: Active
- Activity [25]: Active
- Activity [26]: Active
- Activity [27]: Active
- Activity [28]: 51.4%
- Activity [29]: Active
- Activity [30]: Active
- Activity [2]: Toxic
- Activity [31]: 10%
- Activity [32]: Active
- Activity [33]: Active

SMILES: CC(C)(C)c1cc(O)ccc1O [E319]
- Activity [1]: Active
- Activity [2]: Toxic
